In brackets after ≈: the same amount, converted by molar mass. Activity calls are given as the source filed them. The rule behind the calls is not given here.
How the values were obtained:
[1] = system: PC-3; assay: Cytotoxicity against human PC3 cells assessed as growth inhibition at 10 uM after 48 hrs by sulphorhodamine B assay; format: functional; conditions: PC-3, 48 h, read-out: GI
Procedure, shortened: (§1)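 NCI-60 one-dose screen per the NCI Drug Evaluation Branch protocol. Cells given a single 10 µM concentration with 48 h continuous exposure. Growth estimated by sulphorhodamine B protein assay. Result expressed as percentage growth inhibition relative to untreated growth.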

[2] = system: OVCAR-5; assay: Cytotoxicity against human OVCAR5 cells assessed as growth inhibition at 10 uM after 48 hrs by sulphorhodamine B assay; format: functional; conditions: OVCAR-5, 48 h, read-out: GI; procedure, shortened: as §1
[3] = system: RXF 393; assay: Cytotoxicity against human RXF393 cells assessed as growth inhibition at 10 uM after 48 hrs by sulphorhodamine B assay; format: functional; conditions: RXF 393, 48 h, read-out: GI; procedure, shortened: as §1
[4] = system: A498; assay: Cytotoxicity against human A498 cells assessed as growth inhibition at 10 uM after 48 hrs by sulphorhodamine B assay; format: functional; conditions: A498, 48 h, read-out: GI; procedure, shortened: as §1
[5] = system: NCI/ADR-RES; assay: Cytotoxicity against human NCI/ADR-RES cells assessed as growth inhibition at 10 uM after 48 hrs by sulphorhodamine B assay; format: functional; conditions: read-out: GI; procedure, shortened: as §1
[6] = system: CCRF-CEM; assay: Cytotoxicity against human CCRF-CEM cells assessed as growth inhibition at 10 uM after 48 hrs by sulphorhodamine B assay; format: functional; conditions: read-out: GI; procedure, shortened: as §1
[7] = system: NCI-H23; assay: Cytotoxicity against human NCI-H23 cells assessed as growth inhibition at 10 uM after 48 hrs by sulphorhodamine B assay; format: functional; conditions: NCI-H23, 48 h, read-out: GI; procedure, shortened: as §1
[8] = system: OVCAR-4; assay: Cytotoxicity against human OVCAR4 cells assessed as growth inhibition at 10 uM after 48 hrs by sulphorhodamine B assay; format: functional; conditions: OVCAR-4, 48 h, read-out: GI; procedure, shortened: as §1
[9] = system: K562; assay: Cytotoxicity against human K562 cells assessed as growth inhibition at 10 uM after 48 hrs by sulphorhodamine B assay; format: functional; conditions: K562, 48 h, read-out: GI; procedure, shortened: as §1
[10] = system: DU-145; assay: Cytotoxicity against human DU145 cells assessed as growth inhibition at 10 uM after 48 hrs by sulphorhodamine B assay; format: functional; conditions: DU-145, 48 h, read-out: GI; procedure, shortened: as §1
[11] = system: SK-OV-3; assay: Cytotoxicity against human SKOV3 cells assessed as growth inhibition at 10 uM after 48 hrs by sulphorhodamine B assay; format: functional; conditions: SK-OV-3, 48 h, read-out: GI; procedure, shortened: as §1
[12] = system: HOP-92; assay: Cytotoxicity against human HOP92 cells assessed as growth inhibition at 10 uM after 48 hrs by sulphorhodamine B assay; format: functional; conditions: HOP-92, 48 h, read-out: GI; procedure, shortened: as §1
[13] = system: SK-MEL-2; assay: Cytotoxicity against human SK-MEL-2 cells assessed as growth inhibition at 10 uM after 48 hrs by sulphorhodamine B assay; format: functional; conditions: SK-MEL-2, 48 h, read-out: GI; procedure, shortened: as §1
[14] = system: SNB-19; assay: Cytotoxicity against human SNB19 cells assessed as growth inhibition at 10 uM after 48 hrs by sulphorhodamine B assay; format: functional; conditions: SNB-19, 48 h, read-out: GI; procedure, shortened: as §1
[15] = system: LOX IMVI; assay: Cytotoxicity against human LOXIMVI cells assessed as growth inhibition at 10 uM after 48 hrs by sulphorhodamine B assay; format: functional; conditions: read-out: GI; procedure, shortened: as §1
[16] = system: SF-295; assay: Cytotoxicity against human SF295 cells assessed as growth inhibition at 10 uM after 48 hrs by sulphorhodamine B assay; format: functional; conditions: SF-295, 48 h, read-out: GI; procedure, shortened: as §1
[17] = system: UACC-62; assay: Cytotoxicity against human UACC62 cells assessed as growth inhibition at 10 uM after 48 hrs by sulphorhodamine B assay; format: functional; conditions: UACC-62, 48 h, read-out: GI; procedure, shortened: as §1
[18] = system: NCI-H522; assay: Cytotoxicity against human NCI-H522 cells assessed as growth inhibition at 10 uM after 48 hrs by sulphorhodamine B assay; format: functional; conditions: NCI-H522, 48 h, read-out: GI; procedure, shortened: as §1
[19] = system: CAKI-1; assay: Cytotoxicity against human Caki1 cells assessed as growth inhibition at 10 uM after 48 hrs by sulphorhodamine B assay; format: functional; conditions: CAKI-1, 48 h, read-out: GI; procedure, shortened: as §1
[20] = system: SR; assay: Cytotoxicity against human SR cells assessed as growth inhibition at 10 uM after 48 hrs by sulphorhodamine B assay; format: functional; conditions: read-out: GI; procedure, shortened: as §1
[21] = system: MDA-MB-435; assay: Cytotoxicity against human MDA-MB-435 cells assessed as growth inhibition at 10 uM after 48 hrs by sulphorhodamine B assay; format: functional; conditions: MDA-MB-435, 48 h, read-out: GI; procedure, shortened: as §1
[22] = system: SK-MEL-5; assay: Cytotoxicity against human SK-MEL-5 cells assessed as growth inhibition at 10 uM after 48 hrs by sulphorhodamine B assay; format: functional; conditions: SK-MEL-5, 48 h, read-out: GI; procedure, shortened: as §1
[23] = system: MCF7; assay: Cytotoxicity against human MCF7 cells assessed as growth inhibition at 10 uM after 48 hrs by sulphorhodamine B assay; format: functional; conditions: MCF7, 48 h, read-out: GI; procedure, shortened: as §1
[24] = Displacement of methyl green from DNA (unknown origin) after 24 hrs
Procedure, shortened: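 DNA-methyl green complex was stirred in 0.05 M Tris-HCl pH 7.5 with 7.5 mmol MgSO4 at 37 °C for 24 h. Compound was dried down from EtOH in tubes and the DNA-methyl green solution added. A630 was read initially and after 24 h dark incubation at room temperature, corrected and normalized to untreated complex. IC50 is the concentration giving a 50% absorbance decrease; mean ± SD, n = 6.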

[25] = system: ACHN; assay: Cytotoxicity against human ACHN cells assessed as growth inhibition at 10 uM after 48 hrs by sulphorhodamine B assay; format: functional; conditions: read-out: GI; procedure, shortened: as §1
[26] = system: RPMI-8226; assay: Cytotoxicity against human RPMI8226 cells assessed as growth inhibition at 10 uM after 48 hrs by sulphorhodamine B assay; format: functional; conditions: RPMI-8226, 48 h, read-out: GI; procedure, shortened: as §1
[27] = system: UO-31; assay: Cytotoxicity against human UO31 cells assessed as growth inhibition at 10 uM after 48 hrs by sulphorhodamine B assay; format: functional; conditions: UO-31, 48 h, read-out: GI; procedure, shortened: as §1
[28] = Binding affinity to DNA (unknown origin) at 5 mg/mL by RP-TLC plate analysis
Procedure, shortened: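 Reversed-phase C18 TLC plates pre-developed in methanol/water 8:2. Compound spotted at origin (5 mg/mL in methanol), then DNA (1 mg/mL in water/methanol 8:2) applied at the same spot. Plates developed in the same eluent; DNA located by anisaldehyde spray (blue). Ethidium bromide as positive control.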

[29] = Cytotoxicity against human EKVX cells assessed as growth inhibition at 10 uM after 48 hrs by sulphorhodamine B assay; format: functional; conditions: read-out: GI; procedure, shortened: as §1
[30] = system: Hs-578T; assay: Cytotoxicity against human Hs578T cells assessed as growth inhibition at 10 uM after 48 hrs by sulphorhodamine B assay; format: functional; conditions: read-out: GI; procedure, shortened: as §1
[31] = system: U-251; assay: Cytotoxicity against human U251 cells assessed as growth inhibition at 10 uM after 48 hrs by sulphorhodamine B assay; format: functional; conditions: U-251, 48 h, read-out: GI; procedure, shortened: as §1
[32] = system: A549; assay: Cytotoxicity against human A549 cells assessed as growth inhibition at 10 uM after 48 hrs by sulphorhodamine B assay; format: functional; conditions: A549, 48 h, read-out: GI; procedure, shortened: as §1
[33] = system: MDA-MB-468; assay: Cytotoxicity against human MDA-MB-468 cells assessed as growth inhibition at 10 uM after 48 hrs by sulphorhodamine B assay; format: functional; conditions: MDA-MB-468, 48 h, read-out: GI; procedure, shortened: as §1

With `CC1CCCc2c1nc1nc(SCC(=O)c3ccccc3)nc(N)c1c2-c1ccc(Cl)cc1` (stereo unspecified) the inhibition of growth at 10 µM [1] was 66.8%, the inhibition of growth at 10 µM [2] was 10% and the inhibition of growth at 10 µM [3] was 62.2%. For the same molecule, the inhibition of growth at 10 µM [4] was 21.2%, the inhibition of growth at 10 µM [5] was 12.8% and the inhibition of growth at 10 µM [6] was 60.1%. The inhibition of growth at 10 µM [7] was 24.7%, the inhibition of growth at 10 µM [8] was 20% and the inhibition of growth at 10 µM [9] was 27.7%. It also gave an inhibition of growth at 10 µM [10] of 17%, an inhibition of growth at 10 µM [11] of less than 10% and an inhibition of growth at 10 µM [12] of 90%. It also gave an inhibition of growth at 10 µM [13] of 14.5%, an inhibition of growth at 10 µM [14] of less than 10% and an inhibition of growth at 10 µM [15] of 14.6%. It also gave an inhibition of growth at 10 µM [16] of 23.9%, an inhibition of growth at 10 µM [17] of 70.8% and an inhibition of growth at 10 µM [18] of 17.5%. The inhibition of growth at 10 µM [19] was 11.8%, the inhibition of growth at 10 µM [20] was less than 10% and the inhibition of growth at 10 µM [21] was 13%. It also gave an inhibition of growth at 10 µM [22] of 67%, an inhibition of growth at 10 µM [23] of 30% and an IC50 [24] of 0.061 µg/mL (≈ 0.128 µM). For the same molecule, the inhibition of growth at 10 µM [25] was 29.3%, the inhibition of growth at 10 µM [26] was 69.2% and the inhibition of growth at 10 µM [27] was 63%. For the same molecule, the Activity [28] was “Active”, the inhibition of growth at 10 µM [29] was 26.7% and the inhibition of growth at 10 µM [30] was 38.2%. For the same molecule, the inhibition of growth at 10 µM [31] was 21.5%, the inhibition of growth at 10 µM [32] was 17.6% and the inhibition of growth at 10 µM [33] was 22.9%.
In the case of `CCSc1nc(N)c2c(-c3ccc(Cl)cc3)c3c(nc2n1)C(C)CCC3` (stereo unspecified), the inhibition of growth at 10 µM [1] is reported as 25.3%, the inhibition of growth at 10 µM [2] is reported as 12.3% and the inhibition of growth at 10 µM [3] is reported as 26.6%. For the same molecule, the inhibition of growth at 10 µM [4] was 21.7%, the inhibition of growth at 10 µM [5] was 12.8% and the inhibition of growth at 10 µM [6] was 28.4%. For the same molecule, the inhibition of growth at 10 µM [7] was 15.3%, the inhibition of growth at 10 µM [8] was 26.8% and the inhibition of growth at 10 µM [9] was 32.4%. It also gave an inhibition of growth at 10 µM [10] of less than 10%, an inhibition of growth at 10 µM [11] of 15.2% and an inhibition of growth at 10 µM [12] of 35.2%. For the same molecule, the inhibition of growth at 10 µM [13] was less than 10%, the inhibition of growth at 10 µM [14] was less than 10% and the inhibition of growth at 10 µM [15] was less than 10%. It also gave an inhibition of growth at 10 µM [16] of less than 10%, an inhibition of growth at 10 µM [17] of 21.8% and an inhibition of growth at 10 µM [18] of 21.9%. For the same molecule, the inhibition of growth at 10 µM [19] was less than 10%, the inhibition of growth at 10 µM [20] was 37.9% and the inhibition of growth at 10 µM [21] was 14.5%. The inhibition of growth at 10 µM [22] was less than 10%, the inhibition of growth at 10 µM [23] was less than 10% and the IC50 [24] was 0.127 µg/mL (≈ 0.33 µM). For the same molecule, the inhibition of growth at 10 µM [25] was 30.8%, the inhibition of growth at 10 µM [26] was 33.8% and the inhibition of growth at 10 µM [27] was 59%. For the same molecule, the Activity [28] was “Active”, the inhibition of growth at 10 µM [29] was 12.3% and the inhibition of growth at 10 µM [30] was 14.2%. The inhibition of growth at 10 µM [31] was 13.6%, the inhibition of growth at 10 µM [32] was 18.1% and the inhibition of growth at 10 µM [33] was 30.8%.

From ChEMBL document CHEMBL2375313, “Synthesis, in vitro antitumor evaluation and DNA-binding study of novel tetrahydroquinolines and some derived tricyclic and tetracyclic ring systems” (Eur J Med Chem, 2013)
